The subject of data set [1] is Mast/stem cell growth factor receptor Kit (Homo sapiens), P10721 [V559D,V654A]. The data set can be described thus: Binding affinity to human partial length KIT V559D/V654A double mutant (Y545 to D952 residues) expressed in bacterial expression system assessed as residual binding level at 1 uM by Kinomescan method relative to control. A digest of the protocol: (§1)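 Kinome-wide single-concentration binding screen (KINOMEscan) at 1 μM against a panel of 468 purified kinases and mutants. Read-out is relative binding of each kinase compared with control. Selectivity across the panel was summarised as an S(10) score.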

In data set [2] the target is Serine/threonine-protein kinase N2 (Homo sapiens) (UniProt Q16513). The data set can be described thus: Binding affinity to wild-type human partial length PKN2 (E634 to C984 residues) expressed in bacterial expression system assessed as residual binding level at 1 uM by Kinomescan method relative to control.
Data set [3] addresses Proto-oncogene tyrosine-protein kinase ROS (Homo sapiens) (UniProt P08922). The data set can be described thus: Binding affinity to wild-type human partial length ROS1 (A1921 to N2240 residues) expressed in bacterial expression system assessed as residual binding level at 1 uM by Kinomescan method relative to control.
In data set [4] the target is Serine/threonine-protein kinase TNNI3K (Homo sapiens) (UniProt Q59H18). The data set can be described thus: Binding affinity to wild-type human full length TNNI3K (M1 to S835 residues) expressed in bacterial expression system assessed as residual binding level at 1 uM by Kinomescan method relative to control. In outline:
(§2)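 Single-concentration KINOMEscan (DiscoverX) binding screen at 1 μM against a panel of 468 purified kinases and mutants. The read-out is binding relative to control.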

The target in data set [5] is Mitogen-activated protein kinase kinase kinase 14 (Homo sapiens) (UniProt Q99558). Kind of data set: Binding affinity to wild-type human partial length NIK (L318 to P947 residues) expressed in mammalian expression system assessed as residual binding level at 1 uM by Kinomescan method relative to control. In outline: (§3)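 KINOMEscan competition binding against a panel of 468 purified kinases/mutants, compound tested at 1 μM; readout is relative binding activity versus control.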

Data set [6] relates to Mast/stem cell growth factor receptor Kit (Homo sapiens), P10721 [A829P]. Kind of data set: Binding affinity to human partial length KIT A829P mutant (I571 to D952 residues) expressed in mammalian expression system assessed as residual binding level at 1 uM by Kinomescan method relative to control. In outline:
as §1

Data set [7] addresses Tyrosine-protein kinase Yes (Homo sapiens) (UniProt P07947). Kind of data set: Binding affinity to wild-type human partial length YES (T257 to L543 residues) expressed in bacterial expression system assessed as residual binding level at 1 uM by Kinomescan method relative to control.
Data set [8] deals with Dual specificity protein kinase CLK1 (Homo sapiens) (UniProt P49759). Kind of data set: Binding affinity to wild-type human full length CLK1 (M1 to I484 residues) expressed in bacterial expression system assessed as residual binding level at 1 uM by Kinomescan method relative to control. In outline:
(§4)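 KINOMEscan competition binding against 468 purified kinases/mutants, test compound at 1 µM; residual binding relative to control.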

A short description of data set [9]: AUC (0 to t) in Sprague-Dawley rat at 10 mg/kg, po. The class given is ADME, organism-based. As to conditions: in vivo. In outline: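 Male Sprague-Dawley rats (6–8 weeks) fasted overnight, dosed IV or orally; compound dissolved in 5% DMSO/40% PEG400/55% saline (dosing solution 1 mg/mL). Blood (~0.2 mL) from jugular vein into heparin; IV sampling 1 min–8 h, oral 5 min–24 h. Plasma separated by centrifugation at 2–8 °C, stored at −80 °C until analysis.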

In data set [10] the target is Dual specificity protein kinase TTK (Homo sapiens) (UniProt P33981). Kind of data set: Binding affinity to wild-type human partial length TTK (N505 to V798 residues) expressed in bacterial expression system assessed as residual binding level at 1 uM by Kinomescan method relative to control.
Data set [11] deals with cAMP-dependent protein kinase catalytic subunit PRKX (Homo sapiens) (UniProt P51817). Kind of data set: Binding affinity to wild-type human partial length PRKX (M1 to F358 residues) expressed in bacterial expression system assessed as residual binding level at 1 uM by Kinomescan method relative to control. In outline: as §3
Data set [12] has as its target Rho-associated protein kinase 1 (Homo sapiens) (UniProt Q13464). Kind of data set: Binding affinity to wild-type human partial length ROCK1 (M1 to R415 residues) expressed in mammalian expression system assessed as residual binding level at 1 uM by Kinomescan method relative to control.
For data set [13], the target named is T1, Platelet-derived growth factor receptor alpha (Homo sapiens, UniProt P16234). Kind of data set: Inhibition of PDGFRalpha in human EOL-1 cells assessed as decrease in STAT5 phosphorylation at Y694 residue after 2 hrs in presence of PDGF-AA by Western blot analysis. It counts as cell-based. (Immunoblotting shows a protein as a band on a membrane.)
T1 sequence (P16234 whole entry, the tested form may be a part): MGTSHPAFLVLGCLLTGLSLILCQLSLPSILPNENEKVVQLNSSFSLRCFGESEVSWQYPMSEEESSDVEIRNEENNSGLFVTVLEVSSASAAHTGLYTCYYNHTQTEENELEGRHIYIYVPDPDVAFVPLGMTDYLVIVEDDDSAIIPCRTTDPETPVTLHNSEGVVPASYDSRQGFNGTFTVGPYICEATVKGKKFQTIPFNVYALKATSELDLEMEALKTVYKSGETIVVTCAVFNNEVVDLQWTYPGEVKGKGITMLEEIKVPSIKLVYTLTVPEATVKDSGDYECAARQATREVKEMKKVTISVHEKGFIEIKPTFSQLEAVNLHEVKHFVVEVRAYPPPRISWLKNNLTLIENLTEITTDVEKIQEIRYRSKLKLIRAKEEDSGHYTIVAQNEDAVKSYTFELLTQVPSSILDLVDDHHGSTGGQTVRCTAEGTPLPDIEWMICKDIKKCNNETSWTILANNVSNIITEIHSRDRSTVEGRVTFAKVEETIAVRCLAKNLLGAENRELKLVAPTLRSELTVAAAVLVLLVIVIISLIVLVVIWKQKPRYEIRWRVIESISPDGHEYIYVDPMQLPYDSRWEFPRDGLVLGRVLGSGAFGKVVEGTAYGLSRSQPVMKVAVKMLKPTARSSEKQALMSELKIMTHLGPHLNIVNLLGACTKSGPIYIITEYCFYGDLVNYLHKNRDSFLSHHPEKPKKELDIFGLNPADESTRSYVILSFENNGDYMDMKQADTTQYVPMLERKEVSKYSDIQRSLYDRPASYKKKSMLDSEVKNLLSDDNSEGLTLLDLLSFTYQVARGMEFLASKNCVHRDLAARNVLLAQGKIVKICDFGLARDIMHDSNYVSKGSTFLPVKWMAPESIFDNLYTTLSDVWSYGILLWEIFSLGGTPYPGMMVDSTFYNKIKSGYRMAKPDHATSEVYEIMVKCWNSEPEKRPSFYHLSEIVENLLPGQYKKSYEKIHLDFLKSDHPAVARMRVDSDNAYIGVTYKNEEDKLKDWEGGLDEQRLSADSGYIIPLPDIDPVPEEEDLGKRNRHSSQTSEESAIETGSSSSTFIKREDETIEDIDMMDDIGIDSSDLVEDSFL
Data set [14] has as its target Bone morphogenetic protein receptor type-1A (Homo sapiens) (UniProt P36894). The data set can be described thus: Binding affinity to wild-type human partial length BMPR1A (Q214 to I532 residues) expressed in bacterial expression system assessed as residual binding level at 1 uM by Kinomescan method relative to control. In outline: as §2
The target of data set [15] is Serine/threonine-protein kinase TAO2 (Homo sapiens) (UniProt Q9UL54). Kind of data set: Binding affinity to wild-type human partial length TAOK2 (M1 to A320 residues) expressed in mammalian expression system assessed as residual binding level at 1 uM by Kinomescan method relative to control.
The target in data set [16] is T1, Platelet-derived growth factor receptor alpha. The data set can be described thus: Inhibition of PDGFRalpha autophosphorylation at Y754 residue in human EOL-1 cells up to 300 nM after 2 hrs by Western blot method. The class given is cell-based.
The target in data set [17] is Serine/threonine-protein kinase D1 (Homo sapiens) (UniProt Q15139). The data set can be described thus: Binding affinity to wild-type human partial length PRKD1 (G551 to E870 residues) expressed in bacterial expression system assessed as residual binding level at 1 uM by Kinomescan method relative to control. In outline: as §3
Chain of Serine/threonine-protein kinase D1 (Homo sapiens) (Q15139 whole entry, the tested form may be a part): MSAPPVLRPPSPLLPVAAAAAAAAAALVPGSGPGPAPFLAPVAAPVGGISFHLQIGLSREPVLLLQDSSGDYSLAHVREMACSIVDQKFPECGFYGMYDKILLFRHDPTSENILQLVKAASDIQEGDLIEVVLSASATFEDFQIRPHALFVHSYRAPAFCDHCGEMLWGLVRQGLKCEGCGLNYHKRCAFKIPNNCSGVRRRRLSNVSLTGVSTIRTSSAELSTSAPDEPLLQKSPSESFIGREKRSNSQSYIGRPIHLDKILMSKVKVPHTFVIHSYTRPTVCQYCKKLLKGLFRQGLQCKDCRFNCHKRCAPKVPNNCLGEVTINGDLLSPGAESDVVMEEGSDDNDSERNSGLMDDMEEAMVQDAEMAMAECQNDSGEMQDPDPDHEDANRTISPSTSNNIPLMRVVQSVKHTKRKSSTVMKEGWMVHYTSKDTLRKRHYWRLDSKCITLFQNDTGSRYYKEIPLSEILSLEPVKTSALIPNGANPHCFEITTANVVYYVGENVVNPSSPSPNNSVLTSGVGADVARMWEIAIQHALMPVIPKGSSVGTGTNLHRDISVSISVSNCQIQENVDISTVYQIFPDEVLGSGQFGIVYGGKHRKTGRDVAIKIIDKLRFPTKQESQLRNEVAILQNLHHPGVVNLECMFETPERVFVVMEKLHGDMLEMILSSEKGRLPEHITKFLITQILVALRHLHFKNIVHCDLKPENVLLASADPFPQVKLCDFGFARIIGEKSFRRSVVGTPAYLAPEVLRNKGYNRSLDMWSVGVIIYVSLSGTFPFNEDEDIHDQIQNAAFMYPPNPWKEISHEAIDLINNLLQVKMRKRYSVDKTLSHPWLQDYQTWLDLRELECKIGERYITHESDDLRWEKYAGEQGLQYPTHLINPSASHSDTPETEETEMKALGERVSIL
Data set [18] addresses Cyclin-dependent kinase 15 (Homo sapiens) (UniProt Q96Q40). Kind of data set: Binding affinity to wild-type human full length PFTAIRE2 (M1 to W384 residues) expressed in bacterial expression system assessed as residual binding level at 1 uM by Kinomescan method relative to control. In outline: as §4
The species named for the next data set is Homo sapiens. The data set can be described thus: Selectivity index, ratio of GI50 for TEL-fused PDGFRbeta (unknown origin) expressed in mouse BA/F3 cells to GI50 for TEL-fused PDGFRalpha (unknown origin) expressed in mouse BA/F3 cells. It counts as cell-based. In outline: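 Parental BaF3 or IL-3-independent TEL-kinase BaF3 lines, made by retroviral infection and puromycin selection, grown in RPMI 1640 with 10% FBS. Cells seeded at 1–3 × 10^4 cells/mL with serial compound concentrations for 72 h. Viability read by CellTiter-Glo luminescence or CCK-8 absorbance at 450/655 nm and normalised to DMSO. GI50 obtained by triplicate testing with linear regression. Selectivity is the ratio of the two GI50 values.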

For data set [19], the target named is High affinity nerve growth factor receptor (Homo sapiens) (UniProt P04629). The data set can be described thus: Binding affinity to wild-type human partial length TRKA (G475 to G790 residues) expressed in mammalian expression system assessed as residual binding level at 1 uM by Kinomescan method relative to control.
The target in data set [20] is Serine/threonine-protein kinase 3 (Homo sapiens) (UniProt Q13188). Kind of data set: Binding affinity to wild-type human partial length MST2 (D17 to E318 residues) expressed in bacterial expression system assessed as residual binding level at 1 uM by Kinomescan method relative to control.

Structures are written as SMILES. Activity calls are given as the source filed them. The calls are words filed in the database; no cut-off is given here.

This is an account of results in ChEMBL document CHEMBL4229344 (Eur J Med Chem, 2018).

For orientation: AUC(0-t) means exposure summed from dosing to a finite time, without extrapolation to infinity.

Chain of Tyrosine-protein kinase Yes (Homo sapiens) (P07947 2-543 limits assumed): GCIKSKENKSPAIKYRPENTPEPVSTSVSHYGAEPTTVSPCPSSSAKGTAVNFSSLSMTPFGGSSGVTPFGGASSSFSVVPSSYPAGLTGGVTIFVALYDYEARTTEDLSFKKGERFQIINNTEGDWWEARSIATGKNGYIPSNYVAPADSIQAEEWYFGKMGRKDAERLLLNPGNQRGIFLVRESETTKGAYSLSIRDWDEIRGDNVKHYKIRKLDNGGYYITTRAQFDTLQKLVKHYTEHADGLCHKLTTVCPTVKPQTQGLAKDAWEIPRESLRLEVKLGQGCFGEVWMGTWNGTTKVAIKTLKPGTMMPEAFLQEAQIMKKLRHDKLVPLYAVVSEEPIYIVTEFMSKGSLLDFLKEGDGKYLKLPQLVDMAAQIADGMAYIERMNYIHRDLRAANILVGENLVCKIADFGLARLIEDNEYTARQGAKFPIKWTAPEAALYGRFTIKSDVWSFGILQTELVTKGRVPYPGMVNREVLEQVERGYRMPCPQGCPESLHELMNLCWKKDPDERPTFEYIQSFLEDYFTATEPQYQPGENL
Chain of Serine/threonine-protein kinase TNNI3K (Homo sapiens) (Q59H18 whole entry, the tested form may be a part): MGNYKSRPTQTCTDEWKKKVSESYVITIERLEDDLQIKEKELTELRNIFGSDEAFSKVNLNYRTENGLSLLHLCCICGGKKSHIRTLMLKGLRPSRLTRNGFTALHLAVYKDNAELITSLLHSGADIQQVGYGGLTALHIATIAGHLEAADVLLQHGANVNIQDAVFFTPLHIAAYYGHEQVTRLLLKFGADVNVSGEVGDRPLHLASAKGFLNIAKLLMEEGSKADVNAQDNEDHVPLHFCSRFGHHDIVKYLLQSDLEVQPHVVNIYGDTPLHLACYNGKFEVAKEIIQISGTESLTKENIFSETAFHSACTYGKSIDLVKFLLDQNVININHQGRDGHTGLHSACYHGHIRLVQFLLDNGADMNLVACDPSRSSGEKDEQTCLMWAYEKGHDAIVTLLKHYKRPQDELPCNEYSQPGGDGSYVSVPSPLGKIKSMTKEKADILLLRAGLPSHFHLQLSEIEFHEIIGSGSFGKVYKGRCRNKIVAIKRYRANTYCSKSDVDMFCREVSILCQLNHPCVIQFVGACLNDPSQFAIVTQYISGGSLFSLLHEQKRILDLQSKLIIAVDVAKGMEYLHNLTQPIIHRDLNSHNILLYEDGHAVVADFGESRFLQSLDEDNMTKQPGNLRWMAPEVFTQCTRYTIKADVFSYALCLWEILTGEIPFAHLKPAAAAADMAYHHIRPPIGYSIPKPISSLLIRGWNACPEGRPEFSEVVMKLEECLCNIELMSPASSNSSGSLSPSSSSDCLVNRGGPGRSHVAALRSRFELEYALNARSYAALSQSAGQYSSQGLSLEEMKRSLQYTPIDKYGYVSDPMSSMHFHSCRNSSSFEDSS
Chain of Cyclin-dependent kinase 15 (Homo sapiens) (Q96Q40 whole entry, the tested form may be a part): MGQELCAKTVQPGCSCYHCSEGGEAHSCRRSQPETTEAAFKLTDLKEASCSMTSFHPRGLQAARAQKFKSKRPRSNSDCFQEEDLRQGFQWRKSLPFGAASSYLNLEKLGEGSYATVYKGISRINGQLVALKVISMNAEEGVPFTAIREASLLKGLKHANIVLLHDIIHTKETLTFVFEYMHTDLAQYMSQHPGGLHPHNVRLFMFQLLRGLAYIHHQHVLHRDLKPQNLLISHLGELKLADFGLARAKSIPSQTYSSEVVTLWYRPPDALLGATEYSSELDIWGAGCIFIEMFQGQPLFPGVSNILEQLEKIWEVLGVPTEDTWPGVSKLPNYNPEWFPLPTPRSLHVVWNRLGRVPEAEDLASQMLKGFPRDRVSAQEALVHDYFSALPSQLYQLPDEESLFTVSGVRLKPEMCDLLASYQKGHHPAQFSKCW
Chain of Mast/stem cell growth factor receptor Kit (Homo sapiens), P10721 [A829P] (P10721 whole entry A829P, the tested form may be a part): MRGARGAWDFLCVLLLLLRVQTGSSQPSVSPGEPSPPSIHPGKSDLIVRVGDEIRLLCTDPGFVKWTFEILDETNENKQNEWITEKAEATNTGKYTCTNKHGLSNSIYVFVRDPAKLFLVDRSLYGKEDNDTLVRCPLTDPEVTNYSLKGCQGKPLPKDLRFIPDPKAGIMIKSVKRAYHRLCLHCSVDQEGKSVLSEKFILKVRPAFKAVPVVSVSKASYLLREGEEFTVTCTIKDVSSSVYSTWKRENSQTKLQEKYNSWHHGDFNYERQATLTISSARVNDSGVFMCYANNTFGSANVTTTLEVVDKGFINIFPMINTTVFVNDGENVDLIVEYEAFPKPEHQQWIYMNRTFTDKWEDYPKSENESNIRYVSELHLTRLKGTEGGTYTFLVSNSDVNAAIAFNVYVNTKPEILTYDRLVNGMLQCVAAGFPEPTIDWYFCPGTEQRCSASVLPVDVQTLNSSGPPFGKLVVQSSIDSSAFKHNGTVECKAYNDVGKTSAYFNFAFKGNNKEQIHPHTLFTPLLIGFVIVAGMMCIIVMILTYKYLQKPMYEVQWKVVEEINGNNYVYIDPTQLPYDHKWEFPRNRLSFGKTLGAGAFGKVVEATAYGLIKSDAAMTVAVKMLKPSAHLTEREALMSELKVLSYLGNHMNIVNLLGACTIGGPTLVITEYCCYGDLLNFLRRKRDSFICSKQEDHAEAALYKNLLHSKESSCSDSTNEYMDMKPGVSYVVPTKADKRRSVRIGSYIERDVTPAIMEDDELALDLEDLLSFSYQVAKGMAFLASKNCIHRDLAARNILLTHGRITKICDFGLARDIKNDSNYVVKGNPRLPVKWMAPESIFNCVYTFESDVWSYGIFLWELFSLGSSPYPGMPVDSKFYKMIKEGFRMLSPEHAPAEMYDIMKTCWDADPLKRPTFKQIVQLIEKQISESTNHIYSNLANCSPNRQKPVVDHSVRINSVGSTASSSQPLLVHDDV
Chain of Mast/stem cell growth factor receptor Kit (Homo sapiens), P10721 [V559D,V654A] (P10721 whole entry V559D/V654A, the tested form may be a part): as the sequence (P10721 whole entry A829P, the tested form may be a part) above, with V559D, V654A, P829A counted along it

On to `Cc1ccc(NC(=O)c2ccc(CN(CCN(C)C)C(=O)c3cccnc3)cc2)cc1Nc1nccc(-c2cccnc2)n1`, for which the Activity in data set [1] came out at 25%; in [2] it was 96%; in data set [3] it was 99%; in [4], 100%; in [5] it was 82%; in data set [6], 81%. For the same molecule, the Activity in [7] was 100%; in data set [8] it was 87%; in [10] it was 81%; in data set [11], 92%; in data set [12], 100%; in data set [14] it was 100%. The Activity in [15] was 77%; in data set [17], 75%; in [18], 87%; in [19] it was 95%; in data set [20], 100%. This molecule returned an AUC(0-t) in data set [9] of 103 ng·h/mL. In addition, the inhibition entry in [13] was “Dose-dependent effect”. For the same molecule, the inhibition result in data set [16] was “inactive”. Moreover, the RatioGI50 in the data set listed under Homo sapiens was 85.
